# DNA FID counter-1 = displaces DNA intercalator in HCV helicase counter-screen. actives 0.17% (n = 290,000). AID 1845. inhibition, % at 7.9 µM. DNA fluorescent intercalator displacement, fluorescence;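 further: higher means more ethidium bromide displaced from hairpin DNA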
# pCIP destab = p/CIP protein destabilization; Q05BA5; F442A p/CIP-EGFP cells, EGFP fluorescence, 16 h; decrease of EGFP signal, % at 10 µM; actives 0.01% (n = 290,000);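 active means EGFP signal decrease of at least 30% at 10 µM or well 3 SD below plate mean, unless failing retest; inactive means the rest, including hits failing retest or dose response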
# Target sequence (Q05BA5 1-1403): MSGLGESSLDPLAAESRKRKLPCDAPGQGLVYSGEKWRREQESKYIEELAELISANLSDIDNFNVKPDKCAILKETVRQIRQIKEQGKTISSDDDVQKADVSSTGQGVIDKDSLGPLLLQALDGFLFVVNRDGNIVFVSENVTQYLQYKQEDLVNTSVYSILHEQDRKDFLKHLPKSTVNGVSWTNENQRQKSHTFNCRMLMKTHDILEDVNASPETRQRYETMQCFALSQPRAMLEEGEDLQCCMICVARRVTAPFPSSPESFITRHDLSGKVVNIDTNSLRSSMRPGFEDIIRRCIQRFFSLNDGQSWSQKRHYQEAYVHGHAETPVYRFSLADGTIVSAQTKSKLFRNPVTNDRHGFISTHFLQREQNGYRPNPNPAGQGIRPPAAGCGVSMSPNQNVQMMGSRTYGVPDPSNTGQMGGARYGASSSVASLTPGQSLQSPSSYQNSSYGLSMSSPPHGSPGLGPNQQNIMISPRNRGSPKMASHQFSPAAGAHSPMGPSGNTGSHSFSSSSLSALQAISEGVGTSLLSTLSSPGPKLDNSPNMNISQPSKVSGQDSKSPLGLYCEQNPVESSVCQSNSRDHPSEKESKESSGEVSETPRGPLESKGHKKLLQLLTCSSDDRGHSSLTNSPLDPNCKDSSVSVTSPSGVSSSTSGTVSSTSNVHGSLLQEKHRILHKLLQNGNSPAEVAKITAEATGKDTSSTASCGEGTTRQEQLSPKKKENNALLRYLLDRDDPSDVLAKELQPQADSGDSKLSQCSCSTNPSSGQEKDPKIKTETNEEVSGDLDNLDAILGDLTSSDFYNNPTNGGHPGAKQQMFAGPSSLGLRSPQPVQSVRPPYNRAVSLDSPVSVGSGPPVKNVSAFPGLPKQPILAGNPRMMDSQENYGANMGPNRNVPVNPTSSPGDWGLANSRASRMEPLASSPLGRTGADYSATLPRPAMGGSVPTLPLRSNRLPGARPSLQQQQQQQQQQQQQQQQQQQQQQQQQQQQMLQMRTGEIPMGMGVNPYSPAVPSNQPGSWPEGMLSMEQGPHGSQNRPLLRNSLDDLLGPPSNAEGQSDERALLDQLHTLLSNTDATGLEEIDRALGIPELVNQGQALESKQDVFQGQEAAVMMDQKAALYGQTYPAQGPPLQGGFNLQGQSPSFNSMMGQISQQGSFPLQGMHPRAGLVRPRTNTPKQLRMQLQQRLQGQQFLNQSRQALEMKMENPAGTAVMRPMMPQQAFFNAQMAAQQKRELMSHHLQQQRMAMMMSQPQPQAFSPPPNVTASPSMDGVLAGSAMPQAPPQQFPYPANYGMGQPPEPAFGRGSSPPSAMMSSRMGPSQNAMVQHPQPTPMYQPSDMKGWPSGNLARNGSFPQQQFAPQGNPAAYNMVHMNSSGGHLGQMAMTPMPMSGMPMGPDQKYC
# HCV NS3 hel inh = inhibitors of Hepatitis C virus NS3 helicase. NS3 helicase DNA unwinding, Cy5 molecular beacon fluorescence. inhibition, % at 10.9 µM. actives 0.56% (n = 290,000). AID 1800;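 active means inhibition above the mean of all tested compounds plus 3 SD, set per campaign, cut at about 35% in these data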
#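 Measured by: Cy5 fluorescence, 0 and 60 min reads / Assay system: NS3 helicase fragment of HCV / Control set: low DMSO, high thioflavine S at 110 µM / Times: 1 h reaction at 25 °C, ATP-initiated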
# GPR7 antagonist = blocks human GPR7 receptor signaling. GPR7-expressing cells, fluorescence antagonist assay. inhibition, % at 4.4 µM. actives 1.1% (n = 290,000). AID 1861; in the data active means inhibition above about 16%, passing the limit was not always enough;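 further: cells stimulated with the agonist NPW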
# core dimer inh = blocks dimerization of HCV core protein; TR-FRET GST/Flag-core106 dimerization, 1536-well; inhibition, % at 5 µM; AID 1899; actives 0.33% (n = 300,000);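 active means inhibition above the mean of all tested compounds plus 3 SD, set per screening campaign, cut at about 45% in these data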
#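 Assay system: GST-tagged and Flag-tagged HCV core protein residues 1-106 / Times: compound-protein-antibody incubation 4 h at 22.5 °C / Signal: time-resolved FRET, ex 340 nm, em 617 and 671 nm / Evaluation: % inhibition based on acceptor/donor emission ratio / Benchmarks: wells lacking GST-core106 and wells with excess unlabelled core106 / Repeats: singlicate, one well per compound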
# NS3 hel confirm = confirmation of Hepatitis C virus NS3 helicase inhibitors | NS3 helicase DNA unwinding, Cy5 molecular beacon fluorescence | inhibition, % at 10.9 µM | shares compounds with HCV NS3 hel inh | actives 31% (n = 1,600);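 active means inhibition above the mean of all tested compounds plus 3 SD, cutoff set per campaign, cut at about 36% in these data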
# DNA FID counter-2 = counter-screen for HCV NS3 helicase inhibitors: DNA intercalator displacement | shares compounds with HCV NS3 hel inh | DNA fluorescent intercalator displacement, fluorescence | inhibition, % at 7.9 µM | actives 4% (n = 1,600) | AID 1945;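 further: higher means more displacement of ethidium bromide from the DNA hairpin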
# DNA FID DR = displaces fluorescent intercalator from DNA, HCV helicase counter-screen. IC50, µM. shares compounds with HCV NS3 hel inh. 120 tested, under 10 active. AID 2172. fluorescent intercalator displacement from DNA, fluorescence; call rule not given here
# Hits are given with their value; – = inactive; · = no result shown; ! = not confirmed by another sample. Shown are actives, neighbours in structure and some others; about 1.9% of the full set was active somewhere. Unless noted, no stated cut-off is given here; in the data, active means inhibition above about 37%; inactive means the rest.
SMILES,DNA FID counter-1,pCIP destab,HCV NS3 hel inh,GPR7 antagonist,core dimer inh,NS3 hel confirm,DNA FID counter-2,others
CCCCN1Cc2c(nc3cc(-c4ccco4)[nH]n3c2=O)C1=O,–,–,49,–,–,–,–,
Cc1ccc(-c2nn(-c3ccccc3)cc2/C=C2\SC(=S)N(CC(=O)O)C2=O)cc1,–,–,47,–,–,61,46,
CN(C)/C=C1\C(=O)N(c2ccc([N+](=O)[O-])cc2)N=C1c1ccccc1,–,–,40,–,–,53,–,
CCOc1ccc2nc(COC(=O)c3cccc([N+](=O)[O-])c3)c(C(C)=O)[n+]([O-])c2c1,–,–,–,–,–,·,·,
O=C(CCCCCn1nnc2ccccc2c1=O)Nc1ccccc1F,–,–,–,–,–,·,·,
CCN(CC)S(=O)(=O)c1cccc(C(=O)N/N=C/c2ccc(O)c(O)c2O)c1,–,–,45,–,–,76,–,DNA FID DR=–
O=C(NCC(=O)N(Cc1cccs1)C(C(=O)NC1CCCCC1)c1ccco1)c1ccco1 (configuration not stated),–,–,–,–,–,·,·,
O=C1N/C(=N\S(=O)(=O)Cc2ccccc2)S/C1=C/c1cccc([N+](=O)[O-])c1,–,–,–,–,–,·,·,
O=C(O)c1cc(-c2ccc(/C=c3\sc4nc5ccc(Br)cc5n4c3=O)o2)ccc1Cl,–,–,38,–,–,73,–,
CCN(CC)CCCNC(=O)CN1N=C(c2ccc(OC)cc2)CCC1=O,–,–,–,–,–,·,·,
O=S(=O)(c1ccc(NC(=S)N/N=C/c2ccc(Oc3ccccc3)cc2)cc1)N1CCOCC1,–,–,–,–,–,·,·,
COc1ccc(CCNC(=O)c2cc(-c3ccco3)nc3ccccc23)cc1,–,–,53,–,65,–,–,
CCOC(=O)c1ccc(N=Cc2c(O)c3ccccc3oc2=O)cc1,–,–,41,–,–,–,–,
O=C1CN(C(=O)N[C@@H](Cc2ccccc2)C(=O)N[C@@H](Cc2ccccc2)C(=O)O)c2ccccc2N1,–,–,36,–,–,–,–,
O=C(CNc1cc(S(=O)(=O)N2CCOCC2)ccc1NCC1CCCO1)Nc1ccc(F)c(F)c1 (configuration not stated),–,–,–,–,–,·,·,
CC1(C)CC(=O)C2=C(C1)OC1=C(C(=O)CC(C)(C)C1)C2c1cc([N+](=O)[O-])cc([N+](=O)[O-])c1O,–,–,43,–,–,78,–,
CC(C)CC(=O)C1=C(O)C(=O)N(Cc2ccccc2)C1c1ccccc1 (configuration not stated),–,–,36,–,–,–,–,
CC(=O)c1c(C)nn(CC(=O)NC2CCCN(Cc3ccc(CC(C)C)cc3)C2)c1C (configuration not stated),–,–,–,–,–,·,·,
CCn1c2ccccc2c2c3ncc4cccn4c3ccc21,–,–,44,–,–,–,50,
COC(=O)C(CO)Nc1ncnc2onc(-c3ccc(F)cc3)c12 (configuration not stated),–,–,–,–,–,·,·,
COc1ccc(N=C2O/C(=C/c3sc(=S)n(CC4CCCO4)c3O)N=C2C#N)cc1 (configuration not stated),–,–,–,–,–,·,·,
COc1ccc(N(C(=O)c2csnn2)C(C(=O)NC2CCCC2)c2ccccc2)cc1 (configuration not stated),–,–,–,–,–,·,·,
CN1CCN(CC(=O)Nc2sc3c(c2C(=O)Nc2ccccc2)CCCC3)CC1,–,–,–,–,–,·,·,
CC(=O)C1=C(O)C(=O)N(Cc2ccccc2)C1c1ccc(Br)cc1 (configuration not stated),–,–,41,–,–,–,–,
Cc1cc(/C=C2\SC(=S)NC2=O)c(C)n1C1CC1,–,–,76,–,–,36,–,
SMILES,DNA FID counter-1,pCIP destab,HCV NS3 hel inh,GPR7 antagonist,core dimer inh,NS3 hel confirm,DNA FID counter-2,others
Cc1ccc2sc(N(CCN(C)C)C(=O)c3ccc4ccccc4c3)nc2c1C,–,–,–,–,–,·,·,
C=CCN1C(=O)/C(=C/c2ccc(-c3ccc(F)cc3)o2)SC1=S,–,–,78,–,–,–,–,
Cc1ccc(/C=N/NC(=O)c2cccc(NC(=O)c3ccccc3C)c2)o1,–,–,–,–,–,·,·,
O=C1C(=O)N(c2ccccn2)C(c2ccc(Br)cc2)/C1=C(/O)c1ccc(Br)cc1 (configuration not stated),–,–,73,–,·,85,–,
O=C(O)C1CCN(c2nc(-c3ccccc3)c3cc(Br)ccc3n2)CC1,–,–,48,–,–,69,–,
Cc1ccccc1COC(=O)CCC1=NS(=O)(=O)c2ccccc2N1,–,–,–,–,–,·,·,
O=C(O)/C=C/c1ccc2c(-c3ccccc3)onc2c1,–,–,54,–,–,–,–,
Cc1ccc(C=Nc2ccc(N(C)C)cc2)o1,–,–,39,–,–,–,–,
Cc1ccc(S(=O)(=O)N2CCc3c2cc([N+](=O)[O-])cc3[N+](=O)[O-])cc1,–,–,–,–,–,·,·,
Cc1cc(C)n2c(Nc3ccc4c(c3)OCCO4)c(-c3ccc(C)o3)nc2n1,–,–,–,–,–,·,·,
CCN1C/C(=C/c2ccc(N3CCOCC3)cc2)C(=O)/C(=C/c2ccc(N3CCOCC3)cc2)C1,–,–,51,–,–,–,–,
CCOC(=O)c1ccc(NC(=O)NNC(=O)CCc2ccc(OC)cc2)cc1,–,–,–,–,·,·,·,
CCN(CC)C(=O)COC(=O)c1cc(-c2ccco2)nc2ccccc12,–,–,44,–,·,–,–,
Cc1ccc(C(=O)Nn2c(C)nc3ccccc3c2=O)cc1C,–,–,–,–,–,·,·,
C=CCn1c(SCCCC)nc(O)cc1=O,–,–,40!,–,–,–,–,
O=C(CCN1CCc2ccccc21)c1ccc2c(c1)OCCO2,–,–,–,–,–,·,·,
Cc1ccc[n+](CC(=O)Nc2cc(C(F)(F)F)ccc2Cl)c1,–,–,–,–,–,·,·,
CCCc1cc(=O)oc2cc(OCC(=O)NC(Cc3c[nH]c4ccc(O)cc34)C(=O)O)c(Cl)cc12 (configuration not stated),–,–,53,–,–,–,–,
N#Cc1c(-c2ccccc2)cc(-c2cccs2)nc1SCC(=O)O,–,–,39,–,–,68,–,
O=C(CSc1nnc(-c2ccco2)n1Cc1ccccc1)NCc1ccccc1,–,–,–,–,–,·,·,
Cc1nnc(SCC2=C(C(=O)O)N3C(=O)C(NC(=O)Cn4cnnn4)C3SC2)s1 (configuration not stated),–,–,–,–,–,·,·,
O=C(CCCc1nc2ccccc2s1)NCc1ccc(F)cc1,–,–,–,–,–,·,·,
O=C(CN1C(=O)C2C3CC(C(Br)C3Br)C2C1=O)N1CCOCC1 (configuration not stated),–,–,–,–,–,·,·,
O=C(NCC1CCCO1)c1ccc2c(c1)N(Cc1ccccc1)CCS2 (configuration not stated),–,–,–,–,–,·,·,

# High-throughput results as filed in PubChem.
